Test results published in ChEMBL document CHEMBL4339192, “De Novo Designed Amphipathic α-Helical Antimicrobial Peptides Incorporating Dab and Dap Residues on the Polar Face To Treat the Gram-Negative Pathogen, Acinetobacter baumannii” (J Med Chem, 2019).
Values after ≈ are worked out from the molar mass of the structure shown. Where a SMILES comes first, the peptide text is derived from it. [ ]: non-standard residue; d: D form. dOrn = NCCC[C@@H](N)C(=O)O

How the values were obtained:
Type in all cases: functional
[1] = system: Acinetobacter baumannii; assay: Antibacterial activity against Acinetobacter baumannii isolate 965463 measured after 24 hrs by microtiter dilution method; conditions: isolate 965463, 24 h
Summary of the method: (§1)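 Broth microdilution in Mueller-Hinton (MH) medium. […] Plates were incubated 24 h at 37 °C. MIC was the lowest peptide concentration that inhibited growth, based on three sets of replicates.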

[2] = system: Acinetobacter baumannii; assay: Antibacterial activity against Acinetobacter baumannii isolate 1002956 measured after 24 hrs by microtiter dilution method; conditions: isolate 1002956, 24 h; summary of the method: as §1
[3] = system: Acinetobacter baumannii; assay: Antibacterial activity against polymyxin B/colistin-resistant Acinetobacter baumannii M89951 measured after 24 hrs by microtiter dilution method; conditions: M89951, 24 h; summary of the method: as §1
[4] = system: Acinetobacter baumannii; assay: Antibacterial activity against Acinetobacter baumannii isolate 961997 measured after 24 hrs by microtiter dilution method; conditions: isolate 961997, 24 h; summary of the method: as §1
[5] = system: Acinetobacter baumannii; assay: Antibacterial activity against Acinetobacter baumannii isolate 1018887 measured after 24 hrs by microtiter dilution method; conditions: isolate 1018887, 24 h; summary of the method: as §1
[6] = system: Acinetobacter baumannii; assay: Antibacterial activity against Acinetobacter baumannii isolate 9383370 measured after 24 hrs by microtiter dilution method; conditions: isolate 9383370, 24 h; summary of the method: as §1
[7] = system: Acinetobacter baumannii; assay: Antibacterial activity against Acinetobacter baumannii isolate 1035794 measured after 24 hrs by microtiter dilution method; conditions: isolate 1035794, 24 h; summary of the method: as §1
[8] = system: Acinetobacter baumannii; assay: Antibacterial activity against polymyxin B/colistin-resistant Acinetobacter baumannii M89952 measured after 24 hrs by microtiter dilution method; conditions: M89952, 24 h; summary of the method: as §1
[9] = system: Acinetobacter baumannii; assay: Antibacterial activity against Acinetobacter baumannii isolate 981650 measured after 24 hrs by microtiter dilution method; conditions: isolate 981650, 24 h; summary of the method: as §1
[10] = system: Acinetobacter baumannii; assay: Antibacterial activity against polymyxin B/colistin-resistant Acinetobacter baumannii M89953 measured after 24 hrs by microtiter dilution method; conditions: M89953, 24 h; summary of the method: as §1
[11] = system: Acinetobacter baumannii; assay: Antibacterial activity against polymyxin B/colistin-resistant Acinetobacter baumannii M89941 measured after 24 hrs by microtiter dilution method; conditions: M89941, 24 h; summary of the method: as §1
[12] = system: Acinetobacter baumannii; assay: Antibacterial activity against Acinetobacter baumannii isolate 1001611 measured after 24 hrs by microtiter dilution method; conditions: isolate 1001611, 24 h; summary of the method: as §1
[13] = system: Acinetobacter baumannii; assay: Antibacterial activity against Acinetobacter baumannii isolate 964304 measured after 24 hrs by microtiter dilution method; conditions: isolate 964304, 24 h; summary of the method: as §1
[14] = system: Acinetobacter baumannii; assay: Antibacterial activity against Acinetobacter baumannii 649 measured after 24 hrs in presence of 25% human serum by microtiter dilution method; conditions: Acinetobacter baumannii, 649, 24 h
Summary of the method: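 Blood strain 649 was tested by MH broth microdilution with and without 25% (v/v) human serum added to the medium. The test used a final inoculum of 5 × 10^5 cfu/mL and incubation at 37 °C. The ratio is the MIC in serum over the MIC in MH alone.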

[15] = system: Acinetobacter baumannii; assay: Antibacterial activity against Acinetobacter baumannii isolate 952654 measured after 24 hrs by microtiter dilution method; conditions: isolate 952654, 24 h; summary of the method: as §1
[16] = system: Acinetobacter baumannii; assay: Antibacterial activity against Acinetobacter baumannii isolate 1010282 measured after 24 hrs by microtiter dilution method; conditions: isolate 1010282, 24 h; summary of the method: as §1
[17] = system: Acinetobacter baumannii; assay: Antibacterial activity against Acinetobacter baumannii 649 measured after 24 hrs by microtiter dilution method; conditions: Acinetobacter baumannii, 649, 24 h; summary of the method: as §1
[18] = system: Acinetobacter baumannii; assay: Antibacterial activity against Acinetobacter baumannii isolate 977751 measured after 24 hrs by microtiter dilution method; conditions: isolate 977751, 24 h; summary of the method: as §1
[19] = system: Acinetobacter baumannii; assay: Antibacterial activity against Acinetobacter baumannii isolate 963659 measured after 24 hrs by microtiter dilution method; conditions: isolate 963659, 24 h; summary of the method: as §1
[20] = system: Acinetobacter baumannii; assay: Antibacterial activity against polymyxin B/colistin-resistant Acinetobacter baumannii M89949 measured after 24 hrs by microtiter dilution method; conditions: M89949, 24 h; summary of the method: as §1
[21] = system: Acinetobacter baumannii; assay: Antibacterial activity against Acinetobacter baumannii isolate 1021371 measured after 24 hrs by microtiter dilution method; conditions: isolate 1021371, 24 h; summary of the method: as §1
[22] = system: Acinetobacter baumannii; assay: Antibacterial activity against Acinetobacter baumannii isolate 1035166 measured after 24 hrs by microtiter dilution method; conditions: isolate 1035166, 24 h; summary of the method: as §1
[23] = system: Acinetobacter baumannii; assay: Antibacterial activity against Acinetobacter baumannii isolate 1017395 measured after 24 hrs by microtiter dilution method; conditions: isolate 1017395, 24 h; summary of the method: as §1
[24] = system: Acinetobacter baumannii; assay: Antibacterial activity against polymyxin B/colistin-resistant Acinetobacter baumannii M89955 measured after 24 hrs by microtiter dilution method; conditions: M89955, 24 h; summary of the method: as §1
[25] = system: Acinetobacter baumannii; assay: Antibacterial activity against polymyxin B/colistin-resistant Acinetobacter baumannii M89963 measured after 24 hrs by microtiter dilution method; conditions: M89963, 24 h; summary of the method: as §1
[26] = system: Acinetobacter baumannii; assay: Antibacterial activity against Acinetobacter baumannii isolate 1010245 measured after 24 hrs by microtiter dilution method; conditions: isolate 1010245, 24 h; summary of the method: as §1
[27] = system: Acinetobacter baumannii; assay: Antibacterial activity against Acinetobacter baumannii isolate 968886 measured after 24 hrs by microtiter dilution method; conditions: isolate 968886, 24 h; summary of the method: as §1
[28] = system: Acinetobacter baumannii; assay: Antibacterial activity against Acinetobacter baumannii isolate 1007660 measured after 24 hrs by microtiter dilution method; conditions: isolate 1007660, 24 h; summary of the method: as §1
[29] = system: Acinetobacter baumannii; assay: Antibacterial activity against Acinetobacter baumannii isolate 963618 measured after 24 hrs by microtiter dilution method; conditions: isolate 963618, 24 h; summary of the method: as §1

Row | SMILES | MIC [1] | MIC [2] | MIC [3] | MIC [4] | MIC [5] | MIC [6] | MIC [7] | MIC [8] | MIC [10] | MIC [11] | MIC [12] | MIC [13] | MIC [14] | MIC [15] | MIC [16] | MIC [17] | MIC [18] | MIC [20] | MIC [24] | MIC [25] | further results
1 | CC(=O)N[C@H](CCCCN)C(=O)N[C@H](CC(C)C)C(=O)N[C@H](CCCCN)C(=O)N[C@H](CO)C(=O)N[C@H](CC(C)C)C(=O)N[C@H](CC(C)C)C(=O)N[C@H](CCCCN)C(=O)N[C@@H](C(=O)N[C@H](CC(C)C)C(=O)N[C@H](CO)C(=O)N[C@H](CCCCN)C(=O)N[C@H](C)C(=O)N[C@H](CCCCN)C(=O)N[C@H](C)C(=O)N[C@H](C)C(=O)N[C@H](CCCCN)C(=O)N[C@H](CC(C)C)C(=O)N[C@H](CCCCN)C(=O)N[C@@H](C(=O)N[C@H](CC(C)C)C(=O)N[C@H](CC(C)C)C(=O)N[C@H](CCCCN)C(=O)N[C@H](C)C(=O)N[C@H](CC(C)C)C(=O)N[C@H](CO)C(=O)N[C@H](CCCCN)C(N)=O)[C@H](C)O)[C@H](C)O (Ac-[dK][dL][dK][dS][dL][dL][dK][dT][dL][dS][dK][dA][dK][dA][dA][dK][dL][dK][dT][dL][dL][dK][dA][dL][dS][dK]-NH2) | 0.7 µM (≈ 2.01 µg/mL) | 0.3 µM (≈ 0.86 µg/mL) | 0.3 µM (≈ 0.86 µg/mL) | 1.4 µM (≈ 4.01 µg/mL) | 0.7 µM (≈ 2.01 µg/mL) | 0.7 µM (≈ 2.01 µg/mL) | 0.7 µM (≈ 2.01 µg/mL) | 0.7 µM (≈ 2.01 µg/mL) | 0.7 µM (≈ 2.01 µg/mL) | 0.3 µM (≈ 0.86 µg/mL) | 0.7 µM (≈ 2.01 µg/mL) | 1.4 µM (≈ 4.01 µg/mL) | 0.3 µM | 0.7 µM (≈ 2.01 µg/mL) | 0.7 µM (≈ 2.01 µg/mL) | 0.3 µM (≈ 0.86 µg/mL) | 0.3 µM (≈ 0.86 µg/mL) | 0.7 µM (≈ 2.01 µg/mL) | 0.3 µM (≈ 0.86 µg/mL) | 0.7 µM (≈ 2.01 µg/mL) | MIC [9]: 0.7 µM (≈ 2.01 µg/mL); MIC [19]: 0.7 µM (≈ 2.01 µg/mL); MIC [21]: 0.7 µM (≈ 2.01 µg/mL); MIC [22]: 0.7 µM (≈ 2.01 µg/mL); MIC [23]: 0.7 µM (≈ 2.01 µg/mL); MIC [26]: 0.7 µM (≈ 2.01 µg/mL); MIC [27]: 0.7 µM (≈ 2.01 µg/mL)
2 | CC(=O)N[C@H](CCCCN)C(=O)N[C@H](CC(C)C)C(=O)N[C@H](CCCCN)C(=O)N[C@H](CO)C(=O)N[C@H](CC(C)C)C(=O)N[C@H](CC(C)C)C(=O)N[C@H](CCCCN)C(=O)N[C@@H](C(=O)N[C@H](CC(C)C)C(=O)N[C@H](CO)C(=O)N[C@H](CCCCN)C(=O)N[C@H](C)C(=O)N[C@H](CCCCN)C(=O)N[C@H](C)C(=O)N[C@H](C)C(=O)N[C@H](CCCCN)C(=O)N[C@H](CC(C)C)C(=O)N[C@H](CCCCN)C(=O)N[C@@H](C(=O)N[C@H](CC(C)C)C(=O)N[C@H](CC(C)C)C(=O)N[C@H](CCCCN)C(=O)N[C@H](C)C(=O)N[C@H](CC(C)C)C(=O)N[C@H](CO)C(=O)N[C@H](CO)C(N)=O)[C@H](C)O)[C@H](C)O (Ac-[dK][dL][dK][dS][dL][dL][dK][dT][dL][dS][dK][dA][dK][dA][dA][dK][dL][dK][dT][dL][dL][dK][dA][dL][dS][dS]-NH2) | 0.7 µM (≈ 1.98 µg/mL) | 0.7 µM (≈ 1.98 µg/mL) | 0.7 µM (≈ 1.98 µg/mL) | 1.4 µM (≈ 3.95 µg/mL) | 1.4 µM (≈ 3.95 µg/mL) | 0.7 µM (≈ 1.98 µg/mL) | 1.4 µM (≈ 3.95 µg/mL) | 0.7 µM (≈ 1.98 µg/mL) | 1.5 µM (≈ 4.24 µg/mL) | 0.7 µM (≈ 1.98 µg/mL) | 0.7 µM (≈ 1.98 µg/mL) | 1.4 µM (≈ 3.95 µg/mL) | 0.7 µM | 1.4 µM (≈ 3.95 µg/mL) | 1.4 µM (≈ 3.95 µg/mL) | 0.7 µM (≈ 1.98 µg/mL) | 0.7 µM (≈ 1.98 µg/mL) | 0.7 µM (≈ 1.98 µg/mL) | 0.7 µM (≈ 1.98 µg/mL) | 0.7 µM (≈ 1.98 µg/mL) | MIC [28]: 0.7 µM (≈ 1.98 µg/mL); MIC [19]: 1.4 µM (≈ 3.95 µg/mL); MIC [21]: 1.4 µM (≈ 3.95 µg/mL); MIC [29]: 0.7 µM (≈ 1.98 µg/mL); MIC [22]: 1.4 µM (≈ 3.95 µg/mL); MIC [23]: 1.4 µM (≈ 3.95 µg/mL); MIC [26]: 0.7 µM (≈ 1.98 µg/mL); MIC [27]: 0.7 µM (≈ 1.98 µg/mL)
3 | CC(=O)N[C@H](CCCCN)C(=O)N[C@H](CC(C)C)C(=O)N[C@H](CCCN)C(=O)N[C@H](CO)C(=O)N[C@H](CC(C)C)C(=O)N[C@H](CC(C)C)C(=O)N[C@H](CCCN)C(=O)N[C@@H](C(=O)N[C@H](CC(C)C)C(=O)N[C@H](CO)C(=O)N[C@H](CCCN)C(=O)N[C@H](C)C(=O)N[C@H](CCCCN)C(=O)N[C@H](C)C(=O)N[C@H](C)C(=O)N[C@H](CCCCN)C(=O)N[C@H](CC(C)C)C(=O)N[C@H](CCCN)C(=O)N[C@@H](C(=O)N[C@H](CC(C)C)C(=O)N[C@H](CC(C)C)C(=O)N[C@H](CCCN)C(=O)N[C@H](C)C(=O)N[C@H](CC(C)C)C(=O)N[C@H](CO)C(=O)N[C@H](CCCN)C(N)=O)[C@H](C)O)[C@H](C)O (Ac-[dK][dL][dOrn][dS][dL][dL][dOrn][dT][dL][dS][dOrn][dA][dK][dA][dA][dK][dL][dOrn][dT][dL][dL][dOrn][dA][dL][dS][dOrn]-NH2) | – | – | 0.7 µM (≈ 1.95 µg/mL) | – | – | – | – | – | 0.4 µM (≈ 1.11 µg/mL) | 0.7 µM (≈ 1.95 µg/mL) | – | – | – | – | – | 0.4 µM (≈ 1.11 µg/mL) | – | 0.7 µM (≈ 1.95 µg/mL) | 0.4 µM (≈ 1.11 µg/mL) | 0.4 µM (≈ 1.11 µg/mL) | –
